The test system of one test is MDA-MB-231. Nature of the test: Cytotoxicity against human MDA-MB-231 cells after 24 hrs by MTT assay. Type of test: functional, cell-based. The note with it: MDA-MB-231, 24 h. The gist of the method:
(§1)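 Cells obtained from National Center for Cell Sciences, Pune, and grown in RPMI-1640 with 10% heat-inactivated FBS, penicillin/streptomycin and 2 mM glutamine at 37 °C, 5% CO₂. Seeded at 5 × 10³ cells/well and treated with or without compound at 1 and 10 for 24 h. MTT (5 mg/ml in PBS) was added for 2 h at 37 °C, then DMSO, and absorbance read at 570 nm. Triplicate wells per point; IC50 is 50% growth inhibition relative to untreated cells.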

For a further test, the system named is K562. In words: Cytotoxicity against human K562 cells after 24 hrs by MTT assay. The class given is functional, cell-based. The note with it: K562, 24 h. The method in brief:
as §1
On the technique in general: Tetrazolium dyes change colour on reduction, which living cells bring about.

Another test concerns IMR-32. Nature of the test: Cytotoxicity against human IMR32 cells after 24 hrs by MTT assay. The class given is functional, cell-based. The note with it: IMR-32, 24 h. The method in brief:
as §1

In the next test the test system is COLO 205. In words: Cytotoxicity against human COLO205 cells after 24 hrs by MTT assay. Type of test: functional, cell-based. The following applies: COLO 205, 24 h. The method in brief: as §1
The target of test [1] is T1, NAD-dependent protein deacetylase sirtuin-1 (Homo sapiens) (UniProt Q96EB6).
T1 sequence (whole entry): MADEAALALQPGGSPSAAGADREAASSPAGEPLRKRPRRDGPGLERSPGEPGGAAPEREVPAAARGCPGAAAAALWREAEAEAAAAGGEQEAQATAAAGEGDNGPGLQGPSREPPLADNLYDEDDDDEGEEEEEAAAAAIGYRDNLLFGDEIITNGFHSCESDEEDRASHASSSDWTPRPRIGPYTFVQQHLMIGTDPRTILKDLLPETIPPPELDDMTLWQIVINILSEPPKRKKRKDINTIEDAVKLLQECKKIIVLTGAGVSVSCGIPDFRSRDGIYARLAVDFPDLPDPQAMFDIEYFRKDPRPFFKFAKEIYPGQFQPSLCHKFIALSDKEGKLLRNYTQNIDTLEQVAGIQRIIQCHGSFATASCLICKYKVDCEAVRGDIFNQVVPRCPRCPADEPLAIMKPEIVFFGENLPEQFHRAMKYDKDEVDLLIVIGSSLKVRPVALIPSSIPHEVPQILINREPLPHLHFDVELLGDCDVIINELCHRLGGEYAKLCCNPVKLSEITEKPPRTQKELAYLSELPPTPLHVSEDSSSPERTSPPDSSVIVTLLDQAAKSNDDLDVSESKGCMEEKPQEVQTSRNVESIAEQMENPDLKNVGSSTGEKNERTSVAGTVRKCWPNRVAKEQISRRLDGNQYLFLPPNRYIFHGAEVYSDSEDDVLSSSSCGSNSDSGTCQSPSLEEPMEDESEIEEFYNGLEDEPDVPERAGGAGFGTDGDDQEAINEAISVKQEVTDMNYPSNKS
Nature of the test: Inhibition of human N-terminally hexa-his-tagged SIRT1 expressed in Escherichia coli BL21 (DE3) at 10 uM after 15 mins by […]. The method in brief:
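Commercial SIRT1 fluorescence kit using bacterially purified human Sirt1, fluorophore-labelled substrate peptide (25) and NAD⁺ (25), with or without compound at 10, for 15 min at 37 °C. Stop solution was then added for 45 min at room temperature. Fluorescence read at Ex 360/Em 450 nm. The no-enzyme blank and the compound autofluorescence (no-enzyme) control were subtracted.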

A value given as a limit tells only on which side of the number the result lay.

Usually IC50 stands for the point on the concentration scale where inhibition reaches its midpoint. Lower therefore signals greater potency in that assay. Usually inhibition stands for the drop in the measured response relative to a control, in per cent. Lower therefore signals little suppression.

With `COc1ccc2nc3c(cc2c1)c(=O)oc1ccccc13`, the IC50 in the test on MDA-MB-231 is 9 µM; with K562 it was 39 µM; with IMR-32, 36 µM; in the test on COLO 205 it was 41 µM.
For `NS(=O)(=O)c1cc(C(=O)O)cc([N+](=O)[O-])c1NCc1cc2ccccc2nc1-c1ccccc1O`, the IC50 was determined as 8 µM with MDA-MB-231, 10 µM in the test on K562, 18 µM in the test on IMR-32 and 19 µM with COLO 205. Also, the inhibition in test [1] came out at 61%.
Regarding `O=c1oc2ccccc2c2nc3cc(Br)ccc3cc12`, the IC50 in the test with MDA-MB-231 was 19 µM; with K562, 23 µM; in the test on IMR-32 it was 23 µM; in the test with COLO 205 it was 38 µM.
As to `OCc1cc2cc(Cl)ccc2nc1-c1ccccc1O`, the IC50 was more than 100 µM in the test with MDA-MB-231, 11 µM with K562, 65 µM with IMR-32 and 24 µM with COLO 205.
With `OCc1cc2ccccc2nc1-c1ccccc1O`, the IC50 in the test with MDA-MB-231 was more than 100 µM; with K562 it was 74 µM; with IMR-32, more than 100 µM; in the test on COLO 205, 40 µM.
As for `O=c1oc2ccccc2c2nc3cc(F)ccc3cc12`, the IC50 in the test on MDA-MB-231 is 29 µM; with K562, 35 µM; with IMR-32, 41 µM; in the test on COLO 205 it was 21 µM.
`Cc1ccc2nc(-c3ccccc3O)c(CO)cc2c1`: the IC50 in the test on MDA-MB-231 is more than 100 µM; in the test on K562 it was 12 µM; in the test on IMR-32, more than 100 µM; with COLO 205 it was more than 100 µM.
With `O=c1oc2ccccc2c2nc3cc(F)c(F)cc3cc12`, the IC50 with MDA-MB-231 amounted to 8 µM; with K562, 41 µM; in the test with IMR-32, 25 µM; in the test with COLO 205, 11 µM.
Turning to `O=c1oc2ccccc2c2nc3ccccc3cc12`, the IC50 with MDA-MB-231 stood at 12 µM; in the test on K562 it was 43 µM; in the test on IMR-32, 28 µM; in the test on COLO 205, 18 µM.
The like results for `O=c1oc2ccccc2c2nc3ccc(F)cc3cc12` were, in that order, 11 µM, 37 µM, 43 µM and 17 µM.
Regarding `Cc1ccc2nc3c(cc2c1)c(=O)oc1ccccc13`, the IC50 with MDA-MB-231 was found to be 12 µM; in the test on K562, 23 µM; with IMR-32, 33 µM; with COLO 205 it was 29 µM.
As for `COc1ccc2c(c1)[nH]c1c(C)nccc12` [HARMINE], the 50% inhibitory concentration (IC50) with MDA-MB-231 is 54 µM; in the test with K562 it was 45 µM; in the test on IMR-32 it was 68 µM; in the test with COLO 205, 46 µM.
As to `O=c1oc2ccccc2c2nc3c(F)c(F)ccc3cc12`, the IC50 in the test on MDA-MB-231 worked out at 23 µM; in the test on K562, 28 µM; in the test on IMR-32, 36 µM; in the test with COLO 205 it was 29 µM. The compound also returned an inhibition in test [1] of 48%.
`[N-]=[N+]=NCc1cc2ccccc2nc1-c1ccccc1O`: the IC50 in the test with MDA-MB-231 is 12 µM; with K562 it was 11 µM; in the test on IMR-32, 24 µM; in the test with COLO 205, 19 µM. Moreover, the inhibition in test [1] was 53%.
`CS(=O)(=O)N(Cc1cn(Cc2cc3ccccc3nc2-c2ccccc2O)nn1)c1ccccc1I`: the IC50 in the test with MDA-MB-231 turned out to be 8 µM; in the test with K562, 13 µM; in the test on IMR-32, 38 µM; with COLO 205 it was 12 µM. The inhibition in test [1] came out at 62%.
Turning to `O=c1oc2ccccc2c2nc3ccc(Cl)cc3cc12`, the IC50 is 14 µM with MDA-MB-231, 32 µM with K562, 46 µM in the test with IMR-32 and 16 µM with COLO 205.
Taken in the same sequence, the figures for `COc1cccc2cc3c(=O)oc4ccccc4c3nc12` were 16 µM, 35 µM, 46 µM and 24 µM.
For the compound `OCc1cc2cc(F)c(F)cc2nc1-c1ccccc1O`, the IC50 with MDA-MB-231 is more than 100 µM; in the test on K562, 12 µM; in the test with IMR-32, 63 µM; with COLO 205 it was more than 100 µM. In addition, in test [1], the inhibition was 48%.
Take `NCc1cc2ccccc2nc1-c1ccccc1O`: the IC50 with MDA-MB-231 was 19 µM; with K562, 23 µM; in the test with IMR-32 it was 46 µM; with COLO 205, 32 µM. The compound further registered an inhibition in test [1] of 59%.

The values are drawn from ChEMBL document CHEMBL1926570, “Ultrasound mediated catalyst free synthesis of 6H-1-benzopyrano[4,3-b]quinolin-6-ones leading to novel quinoline derivatives: their evaluation as potential anti-cancer agents” (Bioorg Med Chem, 2012).
